Screening results: PubChem, The Scripps Research Institute Molecular Screening Center
Rows were chosen to be rich in hits. Some 3.3% of all compounds tested hit in one or more screens of this group.
rCAG RNA binder – binds r(CAG) RNA repeats. r(CAG) RNA repeat, TO-PRO-1 dye displacement fluorescence. 370,000 tested, 1.3% active. inhibition, % at 3 µM;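 active = inhibition above the plate cutoff, the mean of all test compounds on that plate plus 3 SD, cut at about 35% in these data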;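 also: 0% = DMSO alone and 100% = 100 µM mitoxantrone as full dye displacement; higher means more dye released from RNA so lower well fluorescence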
ABHD4 inh – inhibitors of mouse ABHD4; Q8VD66; purified mABHD4, FP-Rh probe fluorescence polarization; inhibition, % at 8.92 µM; 370,000 tested, 0.54% active;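 active = inhibition exceeding the mean over every tested compound plus 3 SD, cut at about 30% in these data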;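 also: 0% = plate median of compound wells and 100% = S159A mutant with DMSO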
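Material: mouse ABHD4 enzyme, wild type; Benchmarks: S159A mutant high control, sample median low control; Buffer or medium: HEPES pH 7.0, NaCl, Pluronic buffer; Signal: fluorescence polarization; Read-out: percent inhibition of probe binding, normalized to plate controls; Timing: pre-incubation 45 min, probe exposure 60 min, at 25 °C; Dosing: 8.92 µM, single dose.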
PRMT1 inh – blocks human protein arginine methyltransferase 1 | Q99873 | recombinant PRMT1, activity-based probe fluorescence polarization | inhibition, % at 2.79 µM | 370,000 tested, 1.3% active;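 active = inhibition above about 21% made by adding two undisclosed values, limit read from the data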
SIAE primary – human SIAE inhibition, primary screen. Q9HAT2. SIAE FP-Rh probe binding, fluorescence polarization. inhibition, % at 9.66 µM. 370,000 tested, 0.69% active. AID 1053197;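 active = inhibition above a cutoff: mean of compounds within the control limits plus 3 SD of those, cut at about 17% in these data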;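 also: 0% = plate median of compound wells and 100% = probe without SIAE protein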
Target sequence (Q9HAT2 whole entry, looked up): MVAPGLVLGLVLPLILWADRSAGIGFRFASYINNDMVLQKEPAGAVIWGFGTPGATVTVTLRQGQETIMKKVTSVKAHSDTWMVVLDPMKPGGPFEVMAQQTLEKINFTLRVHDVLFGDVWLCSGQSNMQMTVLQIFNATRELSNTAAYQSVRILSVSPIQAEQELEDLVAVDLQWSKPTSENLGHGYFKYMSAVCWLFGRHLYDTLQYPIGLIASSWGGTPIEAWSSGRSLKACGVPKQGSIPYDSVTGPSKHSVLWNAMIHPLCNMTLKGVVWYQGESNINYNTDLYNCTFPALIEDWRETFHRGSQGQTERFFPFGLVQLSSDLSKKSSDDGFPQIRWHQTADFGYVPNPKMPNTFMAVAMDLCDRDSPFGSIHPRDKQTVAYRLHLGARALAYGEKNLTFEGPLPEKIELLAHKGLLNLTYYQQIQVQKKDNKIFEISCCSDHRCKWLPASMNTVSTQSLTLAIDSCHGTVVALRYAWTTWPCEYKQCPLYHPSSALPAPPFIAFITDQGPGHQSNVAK
TCR CD3 inh – blocks the human TCR-CD3 interaction | inhibition, % at 9.4 µM | 360,000 tested, 0.37% active | AID 651800 | TAMRA-labeled TCR probe fluorescence, biochemical; in the data active = inhibition above about 19%;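 also: recombinant mutant TCR 2C K166C tagged with TAMRA read by polarization; 0% = receptor in buffer alone and 100% = receptor with positive control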
rCAG binder conf – r(CAG) RNA repeat binding, confirmation; TO-PRO-1 dye displacement fluorescence; 4,300 tested, 70% active; shares compounds with rCAG RNA binder; inhibition, % at 3 µM;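 active = inhibition above a per-plate cutoff, the mean inhibition of sample wells plus 3 SD, cut at about 35% in these data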;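 also: loss of TO-PRO-1 fluorescence as compound displaces dye from 1x1 AA loop RNA; 0% = DMSO only wells and 100% = 100 µM mitoxantrone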
DNA CAG counter – counter-screen for rCAG RNA binders: DNA CAG dye complex inhibitors | 4,300 tested, 94% active | inhibition, % at 3 µM | shares compounds with rCAG RNA binder | d(CAG) DNA oligo TO-PRO-1 dye displacement, fluorescence;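 active = inhibition above its plate's cutoff, the mean test-well inhibition plus 3 SD, cut at about 4.8% in these data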;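 also: 0% = DNA dye mix with DMSO and 100% = 100 µM mitoxantrone; hits displace the dye from DNA and so lower well fluorescence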
dCAG dye DR – disrupts DNA CAG TO-PRO-1 complex in dose response | IC50, µM | 250 tested, 20% active | shares compounds with rCAG RNA binder | AID 686960 | DNA CAG/GTC duplex TO-PRO-1 dye displacement fluorescence; in the data active = IC50 below about 10 µM
Starred values were filed as active, the others as inactive.

`CCCc1ccc(-c2cc(C(=O)N/N=C/c3ccc([N+](=O)[O-])o3)c3ccccc3n2)cc1` gave rCAG RNA binder 45*, ABHD4 inh 10, PRMT1 inh 3, SIAE primary -3, TCR CD3 inh -2, rCAG binder conf 36* and DNA CAG counter 19*.
CC(=O)Nc1ccc(S(=O)(=O)Nc2nc3ccccc3nc2Nc2ccc3ccccc3c2)cc1 was read as rCAG RNA binder 75*, ABHD4 inh 18, PRMT1 inh 0, SIAE primary -1, TCR CD3 inh -5, rCAG binder conf 93* and DNA CAG counter 82*.
Cc1ccc(-c2nc(-c3ccc(Cl)cc3)sc2CC(=O)O)c(C)c1 was read as rCAG RNA binder 45*, ABHD4 inh -5, PRMT1 inh 0, SIAE primary 0, TCR CD3 inh 2, rCAG binder conf 30 and DNA CAG counter 8.7*.
`CC(C)c1ccc(C(CC(=O)O)NC(=O)c2cccs2)cc1` (stereo unspecified) gave rCAG RNA binder 3, ABHD4 inh 2, PRMT1 inh -2, SIAE primary -5 and TCR CD3 inh 3.
`Cc1cc(C)cc(N(CC(=O)Nc2ccc(C)cc2Cl)S(=O)(=O)c2c(C)[nH]c(=O)[nH]c2=O)c1` gave rCAG RNA binder 40*, ABHD4 inh -11, PRMT1 inh 3, SIAE primary -2, TCR CD3 inh -2, rCAG binder conf 54* and DNA CAG counter 17*.
Cc1ccc(C)c(N2CCN(c3nc4ccccc4c(=O)n3Cc3ccccc3)CC2)c1 was read as rCAG RNA binder 1, ABHD4 inh 2, PRMT1 inh -1, SIAE primary 1 and TCR CD3 inh 5.
For CC(=O)Nc1cccc(C(=O)OC(C)C(=O)N2CCc3ccccc32)c1 (stereo unspecified) the results were rCAG RNA binder -1, ABHD4 inh 2, PRMT1 inh -5, SIAE primary 0 and TCR CD3 inh 1.
For CCC(C)NC(=O)CSc1nc2c(sc(=S)n2-c2cc(Cl)ccc2OC)c(=O)[nH]1 (stereo unspecified) the results were rCAG RNA binder 46*, ABHD4 inh -5, PRMT1 inh -1, SIAE primary 5, TCR CD3 inh -6, rCAG binder conf 38* and DNA CAG counter 8.5*.
For COC(=O)[C@H](C(C)C)N1CCc2nnn(CC3CCCCC3)c2-c2ccccc2S1(=O)=O the results were rCAG RNA binder 2, ABHD4 inh 6, PRMT1 inh 2 and SIAE primary 1.
`CCCCNC(=O)C[C@H]1C[C@@]2(C(=O)OC)C(=C[C@H](C3CCCC3)O[C@@H]2C)N(Cc2ccco2)C1=O` gave rCAG RNA binder -3, ABHD4 inh -5, PRMT1 inh -4 and SIAE primary -1.
Screening Cc1nn(CCC(=O)NNC(=O)Nc2ccc(F)cc2)c(C)c1[N+](=O)[O-] returned rCAG RNA binder 0, ABHD4 inh 0, PRMT1 inh -2 and SIAE primary -1.
`CCc1nnc(NS(=O)(=O)c2ccc(N/C=C\C(=O)c3cccc4ccccc34)cc2)s1` gave rCAG RNA binder 81*, ABHD4 inh -51, PRMT1 inh -2, SIAE primary 1, TCR CD3 inh 3, rCAG binder conf 82* and DNA CAG counter 54*.
Screening O=C(CN1C(=O)S/C(=C\c2cccs2)C1=O)Nc1ccc(C(=O)O)c(O)c1 returned rCAG RNA binder 67*, ABHD4 inh -29, PRMT1 inh 8, SIAE primary 8, TCR CD3 inh 14, rCAG binder conf 40* and DNA CAG counter 10*.
COc1ccc(-c2nc(C)sc2CC(=O)O)cc1 was read as rCAG RNA binder -3, ABHD4 inh 6, PRMT1 inh 1, SIAE primary -3 and TCR CD3 inh -2.
CCOc1ccccc1NC(=O)CCN1CCN(S(=O)(=O)c2ccc(Br)cc2)CC1 was read as rCAG RNA binder 36*, ABHD4 inh -2, PRMT1 inh -2, SIAE primary 4, TCR CD3 inh 4, rCAG binder conf 3 and DNA CAG counter 1.
Screening O=c1cc(O)c2ccc(O)cc2o1 returned rCAG RNA binder 14, ABHD4 inh 13, PRMT1 inh 2, SIAE primary -1 and TCR CD3 inh -10.
O=C(c1ccc(Cl)cc1)C1CCN(c2ncnc3sccc23)CC1 was read as ABHD4 inh -6, PRMT1 inh 4 and SIAE primary -3.
CCN(CC)S(=O)(=O)c1cc(NS(=O)(=O)c2cc(Cl)ccc2Cl)ccc1C was read as rCAG RNA binder 44*, ABHD4 inh -4, PRMT1 inh -2, SIAE primary 1, TCR CD3 inh 12, rCAG binder conf 40* and DNA CAG counter 12*.
For O=C(Nc1cc(S(=O)(=O)N2CCCCC2)ccc1O)c1ccccc1NS(=O)(=O)c1ccc(F)cc1 the results were rCAG RNA binder 85*, ABHD4 inh 1, PRMT1 inh -3, SIAE primary -21, TCR CD3 inh 6, rCAG binder conf 87* and DNA CAG counter 57*.
Screening Cc1ccc(/C=C/C(=O)c2ccccc(=O)c2O)c(C)c1 returned rCAG RNA binder 33, ABHD4 inh 28, PRMT1 inh 17, SIAE primary 14 and TCR CD3 inh 5.
Screening COc1ccc(CN(C)C(=O)C2CSC3(C)CCC(=O)N23)c(OC)c1 (stereo unspecified) returned rCAG RNA binder 0, ABHD4 inh 7, PRMT1 inh 4, SIAE primary 3 and TCR CD3 inh 4.
For O=C(CSc1nnc(-c2cnccn2)n1-c1ccccc1)Nc1ccc2c(c1)OCCO2 the results were rCAG RNA binder 1, ABHD4 inh 3, PRMT1 inh -4 and SIAE primary 9.
CC(C)(C)c1ccc(CC(=O)N2CCC2(C)C(=O)NS(=O)(=O)c2ccc(F)cc2F)cc1 (stereo unspecified) was read as rCAG RNA binder 41*, ABHD4 inh 0, PRMT1 inh -2, SIAE primary -1, TCR CD3 inh -7, rCAG binder conf 30 and DNA CAG counter 6.1*.
CCOc1ccc2nc(S(=O)(=O)NC(=O)C3(C)CCN3C(=O)CCc3cccs3)sc2c1 (stereo unspecified) was read as rCAG RNA binder 38*, ABHD4 inh 3, PRMT1 inh -4, SIAE primary -4, TCR CD3 inh 5, rCAG binder conf 37* and DNA CAG counter 9.9*.
`N#Cc1ccc(-c2nc3ccc(Cl)cn3c2Cc2ccccc2C(F)(F)F)cc1` gave rCAG RNA binder 9, ABHD4 inh -2, PRMT1 inh 1, SIAE primary -4 and TCR CD3 inh -3.
For Cc1cc2c(NC(=O)Nc3ccccc3)cccc2nn1 the results were rCAG RNA binder 3, ABHD4 inh 28, PRMT1 inh 1, SIAE primary -1 and TCR CD3 inh 4.
